Laboratory results as given in paper PMC7211327 (International Journal of Nanomedicine, 2020).
Values after ≈ are worked out from the molar mass of the structure shown.

How the values were obtained:
Assay type in all cases: cell-based
[1] = system: Bacillus subtilis (ATCC 6633); experiment: Agar plate diffusion, inhibition zone; settings: ATCC6633, 24 h, read-out: Mean Diameter of Inhibition Zone (IZ)
[2] = system: Bacillus subtilis (ATCC 6633); experiment: Paper disk diffusion MIC; settings: ATCC6633, 24 h, read-out: Minimal Inhibitory Concentration (MIC)
Summary of the method: (§1)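 Paper disk diffusion MIC. Paper disks (12.7 mm) were loaded with test compound at different concentrations, dried and placed on nutrient agar inoculated with the test organism. Growth inhibition was examined after 24 hrs at 37°C. Each test was done three times, and values are the mean ± standard error.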

[3] = system: Staphylococcus aureus (ATCC 29213); experiment: Agar plate diffusion, inhibition zone; settings: ATCC29213, 24 h, read-out: Mean Diameter of Inhibition Zone (IZ)
[4] = system: Staphylococcus aureus (ATCC 29213); experiment: Paper disk diffusion MIC; settings: ATCC29213, 24 h, read-out: Minimal Inhibitory Concentration (MIC)
Summary of the method: as §1

[5] = system: Escherichia coli (ATCC 25922); experiment: Agar plate diffusion, inhibition zone; settings: ATCC25922, 24 h, read-out: Mean Diameter of Inhibition Zone (IZ)
[6] = system: Escherichia coli (ATCC 25922); experiment: Paper disk diffusion MIC; settings: ATCC25922, 24 h, read-out: Minimal Inhibitory Concentration (MIC)
Summary of the method: as §1

[7] = system: Pseudomonas aeruginosa (ATCC 27853); experiment: Agar plate diffusion, inhibition zone; settings: ATCC27853, 24 h, read-out: Mean Diameter of Inhibition Zone (IZ)
[8] = system: Pseudomonas aeruginosa (ATCC 27853); experiment: Paper disk diffusion MIC; settings: ATCC27853, 24 h, read-out: Minimal Inhibitory Concentration (MIC)
Summary of the method: as §1

MRSA [9] = experiment: Agar plate diffusion, inhibition zone; settings: Staphylococcus aureus, 24 h, read-out: Mean Diameter of Inhibition Zone (IZ)
MRSA [10] = experiment: Paper disk diffusion MIC; settings: Staphylococcus aureus, 24 h, read-out: Minimal Inhibitory Concentration (MIC)
Summary of the method: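 Bacteria were grown on nutrient agar. Dried 12.7 mm paper disks loaded with a range of test compound concentrations were placed on inoculated agar plates. Growth inhibition was scored after 24 h at 37°C, and each test was replicated three times.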

Row | SMILES | zone of inhibition at 500 µg/mL [1] | MIC [2] | zone of inhibition at 500 µg/mL [3] | MIC [4] | zone of inhibition at 500 µg/mL [5] | MIC [6] | zone of inhibition at 500 µg/mL [7] | MIC [8] | zone of inhibition at 500 µg/mL (MRSA [9]) | MIC (MRSA [10])
1 | CN(C)[C@@H]1C(O)=C(C(N)=O)C(=O)[C@@]2(O)C(O)=C3C(=O)c4c(O)cccc4[C@@](C)(O)[C@H]3C[C@@H]12 [Tetracycline, reference compound] | 25 ± 0.01 mm | 31.2 µg/mL (≈ 70.3 µM) | 25 ± 0.04 mm | 62.5 µg/mL (≈ 141 µM) | 23 ± 0.31 mm | 15.6 µg/mL (≈ 35.2 µM) | 20 ± 0.1 mm | 62.5 µg/mL (≈ 141 µM) | – | –
2 | Cc1cccc(NC(=O)CSc2nc3ccccc3c(=O)n2-c2ccc(S(N)(=O)=O)cc2)c1 [Compound 7, 2-((4-Oxo-3-(4-sulfamoylphenyl)-3,4-dihydroquinazolin-2-yl)thio)-N-3-tolylacetamide] | 20 ± 0.21 mm | 1.25 µg/mL (≈ 2.6 µM) | 15 ± 0.07 mm | 2.5 µg/mL (≈ 5.2 µM) | 12 ± 0.15 mm | 20 µg/mL (≈ 41.6 µM) | 14 ± 0.03 mm | 15.6 µg/mL (≈ 32.5 µM) | 10 ± 0.02 mm | 7.81 µg/mL (≈ 16.3 µM)
3 | NS(=O)(=O)c1ccc(-n2c(SCC(=O)Nc3ccccc3)nc3ccccc3c2=O)cc1 [Compound 5, 2-((4-Oxo-3-(4-sulfamoylphenyl)-3,4-dihydroquinazolin-2-yl)thio)-N-phenylacetamide] | 25 ± 0.07 mm | 2.5 µg/mL (≈ 5.36 µM) | 22 ± 0.31 mm | 1.56 µg/mL (≈ 3.34 µM) | 14 ± 0.23 mm | 10 µg/mL (≈ 21.4 µM) | 15 ± 0.21 mm | 20 µg/mL (≈ 42.9 µM) | 20 ± 0.18 mm | 10 µg/mL (≈ 21.4 µM)
4 | Cc1ccc(NC(=O)CSc2nc3ccccc3c(=O)n2-c2ccc(S(N)(=O)=O)cc2)cc1 [Compound 8, 2-((4-Oxo-3-(4-sulfamoylphenyl)-3,4-dihydroquinazolin-2-yl)thio)-N-4-tolylacetamide] | 26 ± 0.16 mm | 6.31 µg/mL (≈ 13.1 µM) | 23 ± 0.09 mm | 12.5 µg/mL (≈ 26 µM) | – | – | – | – | 19 ± 0.01 mm | 20 µg/mL (≈ 41.6 µM)
5 | O=C(O)c1cn(C2CC2)c2cc(N3CCNCC3)c(F)cc2c1=O [Ciprofloxacin, reference compound] | 29 ± 0.15 mm | 0.8 µg/mL (≈ 2.41 µM) | 27 ± 0.23 mm | 0.78 µg/mL (≈ 2.35 µM) | 27 ± 0.98 mm | 1.57 µg/mL (≈ 4.74 µM) | 24 ± 0.47 mm | 3.13 µg/mL (≈ 9.45 µM) | 22 ± 0.5 mm | 1.25 µg/mL (≈ 3.77 µM)
6 | CN[C@H](CC(C)C)C(=O)N[C@H]1C(=O)N[C@@H](CC(N)=O)C(=O)N[C@H]2C(=O)N[C@H]3C(=O)N[C@H](C(=O)N[C@H](C(=O)O)c4cc(O)cc(O)c4-c4cc3ccc4O)[C@H](O)c3ccc(c(Cl)c3)Oc3cc2cc(c3O[C@@H]2O[C@H](CO)[C@@H](O)[C@H](O)[C@H]2O[C@H]2C[C@](C)(N)[C@H](O)[C@H](C)O2)Oc2ccc(cc2Cl)[C@H]1O [Vancomycin, reference compound] | 21 ± 0.4 mm | 1.95 µg/mL (≈ 1.35 µM) | 17 ± 0.11 mm | 1.57 µg/mL (≈ 1.08 µM) | 24 ± 0.2 mm | 1.38 µg/mL (≈ 0.952 µM) | 22 ± 0.85 mm | 2.5 µg/mL (≈ 1.73 µM) | 14 ± 0.65 mm | 3.9 µg/mL (≈ 2.69 µM)
7 | Cc1ccccc1NC(=O)CSc1nc2ccccc2c(=O)n1-c1ccc(S(N)(=O)=O)cc1 [Compound 6, 2-((4-Oxo-3-(4-sulfamoylphenyl)-3,4-dihydroquinazolin-2-yl)thio)-N-2-tolylacetamide] | 16 ± 0.1 mm | 15.6 µg/mL (≈ 32.5 µM) | 14 ± 0.03 mm | 31.2 µg/mL (≈ 65 µM) | 15 ± 0.31 mm | 5 µg/mL (≈ 10.4 µM) | 17 ± 0.13 mm | 7.5 µg/mL (≈ 15.6 µM) | – | –
